≈ marks a conversion by molar mass, not a printed value.
Columns and labels:
Type in all cases: functional
Talaromyces marneffei = assay: Antifungal activity against Penicillium marneffei by EUCAST method; settings: read-out: MEC
[1] = tested on: Meyerozyma guilliermondii; assay: Antifungal activity against Candida guilliermondii
How it was run: (§1)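 Broth microdilution in flat-bottom plates in RPMI 1640 with 2% glucose; inoculum 0.5 × 105 to 2.5 × 10^5 CFU/ml. MICs were read spectrophotometrically at 24 h. AMB endpoint: ≥90% growth reduction vs drug-free control well. Azole and CPF endpoint: 50% reduction in optical density. MFC was taken as the lowest concentration giving 99% killing.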

Pichia kudriavzevii = assay: Antifungal activity against Candida krusei
How it was run: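 EUCAST broth microdilution for yeasts in flat-bottom plates, RPMI 1640 with 2% glucose, inoculum 0.5 × 105 to 2.5 × 10^5 CFU/ml. […] MFC is the lowest concentration giving 99% killing.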

Aspergillus flavus [2] = assay: Antifungal activity against Aspergillus flavus
[3] = Antifungal activity against Rhizopus microsporus var. oligosporus by EUCAST method
How it was run: (§2)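 Broth microdilution following the EUCAST reference procedure for spore-forming moulds, in flat-bottom plates with RPMI 1640 plus 2% glucose. Inoculum was 2 × 10^5 to 5 × 10^5 CFU/ml. MICs were read visually at 24 and 48 h as 100% growth reduction versus a drug-free control for polyenes and azoles. MEC was used for caspofungin. Tests were run in duplicate and repeated twice.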

[4] = Antifungal activity against Rhinocladiella aquaspersa
How it was run: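 Dematiaceous fungi were tested by the EUCAST spore-forming mold reference procedure: flat-bottom microdilution plates, RPMI 1640 plus 2% glucose, inoculum 2 × 105 to 5 × 10^5 CFU/ml. Endpoints were read visually at 24 and 48 h. Polyenes and azoles: 100% growth reduction vs drug-free control. CPF: minimum effective concentration. Run in duplicate and repeated twice.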

Aspergillus flavus [5] = assay: Antifungal activity against Aspergillus flavus by EUCAST method
Cunninghamella [6] = assay: Antifungal activity against Cunninghamella species
Rhizopus arrhizus [7] = assay: Antifungal activity against Rhizopus oryzae; how it was run: as §2
Trichosporon inkin = assay: Antifungal activity against Trichosporon inkin
How it was run: (§3)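 Nonfermentative yeasts were tested by the EUCAST microdilution recommendations with one change: plates were sealed and agitated at 350 rpm and 30°C for 48 h.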

Aspergillus niger [8] = assay: Antifungal activity against Aspergillus niger by EUCAST method
[9] = Antifungal activity against Cryptococcus neoformans var. neoformans by EUCAST method; settings: Cryptococcus deneoformans
How it was run: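 EUCAST yeast microdilution, modified for nonfermentative yeasts: plates were sealed and agitated at 350 rpm and 30°C for 48 h.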

Nakaseomyces glabratus = assay: Antifungal activity against Candida glabrata; how it was run: as §1
Trichosporon asahii [10] = assay: Antifungal activity against Trichosporon asahii; how it was run: as §3
Curvularia lunata = assay: Antifungal activity against Curvularia lunata
Rhizomucor = assay: Antifungal activity against Rhizomucor species
Rhizopus arrhizus [11] = assay: Antifungal activity against Rhizopus oryzae by EUCAST method; settings: read-out: MEC; how it was run: as §2
Cunninghamella [12] = assay: Antifungal activity against Cunninghamella species by EUCAST method; settings: read-out: MEC
Geotrichum candidum = assay: Antifungal activity against Geotrichum candidum
Fusarium solani = assay: Antifungal activity against Fusarium solani by EUCAST method; settings: read-out: MEC
Sporothrix schenckii = assay: Antifungal activity against Sporothrix schenckii by EUCAST method; settings: read-out: MEC; how it was run: as §2
Candida tropicalis [13] = assay: Antifungal activity against Candida tropicalis by EUCAST method; how it was run: as §1
Scedosporium apiospermum = assay: Antifungal activity against Scedosporium apiospermum by EUCAST method; settings: read-out: MEC; how it was run: as §2
Clavispora lusitaniae = assay: Antifungal activity against Candida lusitaniae by EUCAST method; how it was run: as §1
Aspergillus niger [14] = assay: Antifungal activity against Aspergillus niger
Candida tropicalis [15] = assay: Antifungal activity against Candida tropicalis; how it was run: as §1
[16] = Antifungal activity against Rhizopus microsporus var. oligosporus; how it was run: as §2
Candida parapsilosis = assay: Antifungal activity against Candida parapsilosis; settings: Lodderomyces parapsilosis; how it was run: as §1
Trichosporon asahii [17] = assay: Antifungal activity against Trichosporon asahii by EUCAST method; how it was run: as §3
Lomentospora prolificans = assay: Antifungal activity against Scedosporium prolificans; how it was run: as §2
Lichtheimia corymbifera [18] = assay: Antifungal activity against Absidia corymbifera
Absidia = assay: Antifungal activity against Absidia species by EUCAST method; settings: read-out: MEC
Saccharomyces cerevisiae = assay: Antifungal activity against Saccharomyces cerevisiae
How it was run: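 Broth microdilution following EUCAST for fermentative yeasts, in flat-bottom plates with RPMI 1640 plus 2% glucose. Inoculum was 0.5 × 10^5 to 2.5 × 10^5 CFU/ml. End points were read spectrophotometrically at 24 h: ≥90% growth reduction versus a drug-free control for amphotericin B, and 50% OD reduction for azoles and caspofungin. MFC was the lowest concentration giving 99% killing.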

Rhizopus = assay: Antifungal activity against Rhizopus species by EUCAST method; settings: read-out: MEC; how it was run: as §2
Mucor hiemalis = assay: Antifungal activity against Mucor hiemalis by EUCAST method; settings: read-out: MEC
Lichtheimia corymbifera [19] = assay: Antifungal activity against Absidia corymbifera by EUCAST method; settings: read-out: MEC

CC[C@H](C)C[C@H](C)CCCCCCCCC(=O)N[C@H]1C[C@@H](O)[C@@H](NCCN)NC(=O)[C@@H]2[C@@H](O)CCN2C(=O)[C@H]([C@H](O)CCN)NC(=O)[C@H]([C@H](O)[C@@H](O)c2ccc(O)cc2)NC(=O)[C@@H]2C[C@@H](O)CN2C(=O)[C@H]([C@@H](C)O)NC1=O [CASPOFUNGIN]
minimal effective concentration (Talaromyces marneffei): > 8 µg/mL | MFC [1]: > 2 µg/mL | MFC (Pichia kudriavzevii): 2 µg/mL (≈ 1.83 µM) | MFC (Aspergillus flavus [2]): > 8 µg/mL | MEC [3]: > 8 µg/mL | MFC [4]: > 8 µg/mL | MIC (Aspergillus flavus [5]): 0.28 µg/mL (≈ 0.256 µM) | minimal effective concentration (Aspergillus flavus [5]; read-out: MEC): 0.25 µg/mL | MFC (Cunninghamella [6]): > 8 µg/mL | MFC (Rhizopus arrhizus [7]): > 8 µg/mL | MFC (Trichosporon inkin): > 8 µg/mL | MIC (Aspergillus niger [8]): 0.36 µg/mL (≈ 0.329 µM) | minimal effective concentration (Aspergillus niger [8]; read-out: MEC): 0.25 µg/mL | MIC [9]: 2.04 µg/mL (≈ 1.87 µM) | MFC (Nakaseomyces glabratus): 0.15 µg/mL (≈ 0.137 µM) | MFC (Trichosporon asahii [10]): > 8 µg/mL | MFC (Curvularia lunata): > 8 µg/mL | MFC (Rhizomucor): > 8 µg/mL | minimal effective concentration (Rhizopus arrhizus [11]): > 8 µg/mL | minimal effective concentration (Cunninghamella [12]): > 8 µg/mL | MFC (Geotrichum candidum): > 8 µg/mL | minimal effective concentration (Fusarium solani): > 8 µg/mL | minimal effective concentration (Sporothrix schenckii): > 8 µg/mL | MIC (Candida tropicalis [13]): 0.34 µg/mL (≈ 0.311 µM) | minimal effective concentration (Scedosporium apiospermum): > 8 µg/mL | MIC (Clavispora lusitaniae): 0.32 µg/mL (≈ 0.293 µM) | MFC (Aspergillus niger [14]): > 8 µg/mL | MFC (Candida tropicalis [15]): 0.5 µg/mL (≈ 0.457 µM) | MFC [16]: > 8 µg/mL | MFC (Candida parapsilosis): 0.25 µg/mL (≈ 0.229 µM) | MIC (Trichosporon asahii [17]): 4 µg/mL (≈ 3.66 µM) | MFC (Lomentospora prolificans): > 8 µg/mL | MFC (Lichtheimia corymbifera [18]): > 8 µg/mL | minimal effective concentration (Absidia): > 8 µg/mL | MFC (Saccharomyces cerevisiae): 4 µg/mL (≈ 3.66 µM) | minimal effective concentration (Rhizopus): > 8 µg/mL | minimal effective concentration (Mucor hiemalis): > 8 µg/mL | minimal effective concentration (Lichtheimia corymbifera [19]): > 8 µg/mL
